Compounds with a hit are over-represented: about 4.5% of the library has one in this group of screens.
TAAR1 ag: human TAAR1 agonism | Q96RJ0 | CHO RD-HGA16 TAAR1, Fluo-8 calcium fluorescence; vehicle wells 0%, saturating PEA agonist 100% | activation, % at 3 µM | 0.99% of 360,000 active;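 active means activation above the mean activation of all test compounds in the run plus 3 SD, cut at about 38% in these data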
Target sequence (Q96RJ0 whole entry, looked up): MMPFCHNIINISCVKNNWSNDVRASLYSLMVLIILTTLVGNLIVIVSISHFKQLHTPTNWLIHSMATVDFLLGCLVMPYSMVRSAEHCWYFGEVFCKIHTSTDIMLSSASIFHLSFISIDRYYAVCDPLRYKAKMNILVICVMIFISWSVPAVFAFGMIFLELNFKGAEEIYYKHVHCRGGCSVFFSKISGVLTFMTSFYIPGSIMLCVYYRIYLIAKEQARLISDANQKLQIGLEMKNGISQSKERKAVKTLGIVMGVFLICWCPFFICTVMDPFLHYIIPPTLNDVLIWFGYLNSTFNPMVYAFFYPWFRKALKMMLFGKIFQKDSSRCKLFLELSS
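Test system: RD-HGA16 (CHO) cells co-expressing Gα16 and hTAAR1 / Benchmarks: DMSO vehicle as 0%, PEA at EC100 as 100% / Repeats: no replicates (n 1) / Measure: % activation from peak over basal fluorescence ratio, DMSO-to-PEA scaled / Timing: 17-24 h plating, Fluo-8 75 min 37 °C, 30 min RT / Technique: kinetic Fluo-8 calcium fluorescence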
TAAR1 antag: antagonists of human TAAR1 | Q96RJ0 | CHO RD-HGA16 TAAR1, Fluo-8 calcium fluorescence, antagonist | inhibition, % at 3 µM | 1.5% of 360,000 active | AID 624466;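 active means inhibition above a per-plate cutoff, the mean inhibition of test compounds on that plate plus 3 SD, cut at about 49% in these data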;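 further: 0% = DMSO plus EC80 beta-PEA response and 100% = DMSO alone without agonist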
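System: RD-HGA16 CHO cells with stable hTAAR1 and Gα16 | Probe or stimulus: EC80 β-phenethylamine stimulus | Dosing: 3 µM, single point | Times: Dye loading 75 min at 37 °C, then 30 min room temperature | Measured by: Fluo-8 calcium-sensitive fluorescence | Read-out basis: % inhibition of agonist calcium response | Replicates: n of 1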
CHO parental Ca: counter-screen: ATP calcium response change in parental CHO cells | AID 463079 | parental CHO-K1, ATP-induced calcium, Fluo-8 fluorescence | 0.63% of 330,000 active | inhibition, % at 5.6 µM;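 active means inhibition above that plate's mean sample inhibition plus 3 SD, cut at about 26% in these data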;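 further: 0% = ATP-challenged DMSO wells and 100% = DMSO wells without ATP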
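material = parental CHO cells | also added = ATP as calcium-mobilizing challenge | dosing = single point at 5.6 µM | detection = intracellular calcium via Fluo-8 no-wash fluorescent dye | read-out = % inhibition | benchmarks = low control ATP plus DMSO, high control DMSO only | repeats = one well per compound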
GPR7 antag: antagonists of human GPR7 (neuropeptides B/W receptor 1) | GPR7-expressing cells, fluorescence antagonist assay | AID 1861 | P48145 | inhibition, % at 4.4 µM | 1.1% of 290,000 active; in the data active means inhibition above about 16%, passing the limit was not always enough;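 further: cells stimulated with the agonist NPW; 0% = agonist with vehicle and 100% = vehicle without agonist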
OX1R antag-1: blocks the human orexin 1 receptor; CHO/OX1R cells, Fluo-8 calcium fluorescence, orexin A; AID 434989; O43613; 0.43% of 330,000 active; inhibition, % at 5 µM;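 active means inhibition above its plate's threshold, mean inhibition of all tested compounds on the plate plus 3 SD, cut at about 37% in these data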;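 further: 0% = orexin A challenge wells and 100% = SB-334867-A antagonist wells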
OX1R antag-2: blocks the human orexin 1 receptor. inhibition, % at 6.6 µM. 1.8% of 330,000 active. O43613. AID 485270. OX1R-expressing cells, FRET antagonist read-out; in the data active means inhibition mostly above about 38%, no sharp cut-off; inactive means mostly below about 40%;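 further: 0% = agonist challenge alone and 100% = reference antagonist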
TAAR1 ag confirm: confirmation of human TAAR1 agonists; 82% of 2,400 active; CHO RD-HGA16 TAAR1, Fluo-8 calcium fluorescence; scaled: DMSO 0%, maximal phenethylamine 100%; activation, % at 3 µM; shares compounds with TAAR1 ag;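 active means activation above a cutoff set at the run's mean compound activation plus 3 SD, cut at about 39% in these data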
Ga16 ag counter: counter-screen for TAAR1 agonists: nonselective agonists in parental cells; shares compounds with TAAR1 ag; CHO-Ga16 parental, Fluo-8 calcium fluorescence; normalized to maximal ATP response, DMSO zero; activation, % at 3 µM; 50% of 2,400 active; AID 651787;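 active means activation above the run cutoff, the mean activation over all tested wells plus 3 SD, cut at about 12% in these data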;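 further: 0% = DMSO wells and 100% = maximal ATP response on the peak over basal ratio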
TAAR1 desens: TAAR1 response desensitization, agonist counter-screen. CHO RD-HGA16 hTAAR1, Fluo-8 calcium, beta-PEA response inhibition. inhibition, % at 3 µM. AID 651951. 46% of 2,400 active. shares compounds with TAAR1 ag;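 active means inhibition above the run cutoff, the mean inhibition of all test compounds plus 3 SD, cut at about 49% in these data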;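 further: beta-PEA stimulus applied at its EC80; loss of beta-PEA calcium signal after compound pretreatment read as receptor desensitization; 0% = DMSO with beta-PEA at EC80 and 100% = DMSO alone without agonist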
Ga16 antag count: nonselective Ga16 antagonist in TAAR1 agonist counter-screen | AID 651952 | CHO-Ga16 ATP-induced calcium, Fluo-8 fluorescence | inhibition, % at 3 µM | shares compounds with TAAR1 ag | 39% of 2,400 active;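 active means inhibition above the plate's mean compound inhibition plus 3 SD, computed per plate, cut at about 22% in these data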;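 further: 0% = EC80 ATP with DMSO and 100% = DMSO wells without ATP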
An asterisk follows results filed as active; / = not tested or not shown.

SMILES	TAAR1 ag	TAAR1 antag	CHO parental Ca	GPR7 antag	OX1R antag-1	OX1R antag-2	TAAR1 ag confirm	Ga16 ag counter	TAAR1 desens	Ga16 antag count
Cc1cccc(CSC(=N)N)c1	67*	40	-2	5	-17	21	93*	5	68*	6
COc1cc(/C=C2\SC(=S)N(CC(=O)Nc3ccccn3)C2=O)cc(OC)c1OC	87*	4	-18	-5	-24	19	114*	67*	64*	30*
CC(=O)c1ccc(S(=O)(=O)NCC(=O)N2CCN(C/C=C/c3ccccc3)CC2)cc1	2	0	-7	/	-13	4	/	/	/	/
CC(C)Oc1ccc(/C(O)=C2/C(=O)C(=O)N(CCN3CCNCC3)C2c2cccc([N+](=O)[O-])c2)cc1 (stereo not drawn)	0	-15	-9	-1	3	40	/	/	/	/
Cc1ccc(Cn2c(CN(C)Cc3ccccc3)nc3c2c(=O)n(C)c(=O)n3C)cc1	70*	0	-17	22	-12	-2	40*	26*	19	20
CCOC(=O)c1ccc(NC(=O)OC[C@@H]2CSCCS(=O)(=O)N2)cc1	17	7	/	/	/	/	/	/	/	/
C[C@H]1CN([C@@H](C)CO)C(=O)CCCn2cc(nn2)CO[C@@H]1CN(C)S(=O)(=O)c1cn(C)cn1	0	-9	/	/	/	/	/	/	/	/
COc1ccc(OC(=O)NCCc2ccccc2)cc1	57*	-23	-9	-8	-6	9	84*	4	73*	10
O=C(NCC(c1ccco1)N1CCc2ccccc2C1)C(=O)Nc1ccccc1F (stereo not drawn)	46*	16	7	/	-16	43	48*	2	16	18
CC(C)(c1ccccc1)c1ccc(OCCCN2CCNCC2)cc1	50*	3	4	-1	0	20	37	11	14	12
O=C(NCCc1ccccc1)c1[nH]c(C(F)(F)F)nc1-c1ccccc1	69*	47	/	/	/	/	80*	10	58*	11
CN(C)c1ccc(/C=N/NC(=O)COc2ccccc2)cc1	-1	-19	1	-13	-20	15	/	/	/	/
O=C1Nc2ccccc2Nc2ccc([N+](=O)[O-])cc21	5	-11	10	2	-20	11	/	/	/	/
CC(C)n1cnc2c(NCc3ccccc3)cc(Cc3ccc(F)cc3)cc21	47*	16	-31	/	-40	6	19	11	25	19
Cc1cc(C2=NNC(=NCCc3ccccc3)SC2)c(C)n1CC1CCCO1 (stereo not drawn)	83*	68*	-2	1	-20	10	85*	4	57*	20
CCC(=O)NC(=S)Nc1ccccc1OC	6	-7	-10	8	4	14	/	/	/	/
CCN=C1NC(c2ccc(C(F)(F)F)cc2)C(C(=O)OC)=C(C)N1Cc1cccc(C(F)(F)F)c1 (stereo not drawn)	46*	45	/	/	/	/	53*	28*	45	45*
Nc1nonc1-n1nnc(C(=O)N/N=C/c2cccc(F)c2)c1-c1ccccc1	55*	0	-17	7	-20	18	39*	18*	16	11
CCCOC1CCCN(C(=O)c2cc(Cl)c(Cl)cc2C(=O)O)C1 (stereo not drawn)	65*	24	-8	-13	-9	17	82*	4	51*	15
CC(C)C(=O)Nc1ccc(NC(=O)c2cc3ccccc3o2)cc1	54*	14	-6	-7	-24	12	45*	21*	49*	28*

Assay outcomes (PubChem)
